Reference: PMC4650587 (Cell Research, 2014)
Entries after “also recorded” stand apart in the source; their conditions may differ. Where two headings read alike, the source gives them in different places.

Experiments:
[1] = target: CBM-KD interaction of AMPK; test: AlphaScreen interaction between isolated biotin-CBM and His6-KD in trans; format: binding, human
In short: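 Biotin-CBM (β2[75-163] avitag, biotinylated in vivo) was split in two. One half was phosphorylated in trans by CaMKKβ-phosphorylated His6-KD (CBM:KD 50:1, 4 h, RT), then freed of KD by Ni column and size exclusion. 100 nM biotin-CBM on streptavidin donor beads was paired with 100 nM His6-KD on Ni acceptor beads. Buffer: 50 mM MOPS pH 7.4, 50 mM NaF, 50 mM CHAPS, 0.1 mg/ml BSA.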

[2] = tested on: human α1β2γ1 AMPK; test: Radioactive kinase assay; format: biochemical; details: phosphorylated AMPK; 1 mg/ml glycogen
[3] = tested on: recombinant, E. coli-expressed AMPK; details: cited from earlier work
[4] = tested on: rat liver AMPK; details: cited from earlier work
[5] = target: holo-AMPK; test: AlphaScreen CBM-KD interaction in holo-AMPK; format: binding, human; details: glycogen 0.5 mg/ml, cyclodextrin 2 mM
[6] = target: human α1β2γ1 AMPK (Homo sapiens, UniProt P54619); format: biochemical
Chain of human α1β2γ1 AMPK (Homo sapiens, UniProt P54619) (P54619 24-327, one chain of several): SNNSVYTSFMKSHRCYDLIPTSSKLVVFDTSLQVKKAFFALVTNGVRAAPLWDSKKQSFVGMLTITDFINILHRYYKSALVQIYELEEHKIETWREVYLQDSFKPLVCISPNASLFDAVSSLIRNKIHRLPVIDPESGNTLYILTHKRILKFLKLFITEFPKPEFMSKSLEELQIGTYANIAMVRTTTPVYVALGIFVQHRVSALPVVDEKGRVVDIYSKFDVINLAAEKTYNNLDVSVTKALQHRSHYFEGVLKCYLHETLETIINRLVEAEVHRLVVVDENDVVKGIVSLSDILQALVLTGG
Chain of human α1β2γ1 AMPK (Homo sapiens, UniProt P54619) (Q13131 20-559 partner, one chain of several): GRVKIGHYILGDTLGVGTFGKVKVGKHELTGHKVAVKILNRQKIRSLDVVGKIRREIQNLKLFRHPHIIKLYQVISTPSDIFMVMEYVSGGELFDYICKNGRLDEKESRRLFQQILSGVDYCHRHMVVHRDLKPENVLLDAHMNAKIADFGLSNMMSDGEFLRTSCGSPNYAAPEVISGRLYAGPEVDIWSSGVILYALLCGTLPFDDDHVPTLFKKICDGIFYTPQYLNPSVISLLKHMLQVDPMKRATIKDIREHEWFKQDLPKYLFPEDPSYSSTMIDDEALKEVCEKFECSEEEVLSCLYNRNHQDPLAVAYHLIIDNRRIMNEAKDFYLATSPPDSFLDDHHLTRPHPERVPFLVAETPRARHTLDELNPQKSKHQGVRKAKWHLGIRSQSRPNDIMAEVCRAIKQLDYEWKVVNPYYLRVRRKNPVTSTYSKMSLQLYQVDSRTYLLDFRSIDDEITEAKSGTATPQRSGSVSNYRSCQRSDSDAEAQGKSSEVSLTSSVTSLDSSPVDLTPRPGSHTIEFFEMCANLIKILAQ

[7] = tested on: AID-αRIM / core AMPK(α1[395-550]-β2[187-272]-γ1); test: AlphaScreen interaction between biotinylated core AMPK and His6GST-AID-αRIM; format: binding, human; details: wild-type AID-αRIM; AMP 0.2 mM, ATP 1 mM
In short: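 Two-protein AlphaScreen pairing 100 nM His6-tagged protein on nickel acceptor beads with 100 nM biotin-tagged protein on streptavidin donor beads. Biotinylated core AMPK (α1[395-550]-β2[187-272]-γ1) was an avitag fusion biotinylated in E. coli by co-expressed BirA with 40 μM biotin. Reactions ran in 50 mM MOPS pH 7.4, 50 mM NaF, 50 mM CHAPS, 0.1 mg/ml BSA, 0.2 mM AMP, 1 mM ATP.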

[8] = tested on: AMPK; details: cited from earlier work
[9] = target: T1, AMPK γ1(24-327), γ-subunit of the crystallised holo-AMPK (human, UniProt P54619 24-327); test: crystal structure
T1 sequence (P54619 24-327): as the sequence (P54619 24-327, one chain of several) above

[10] = target: T1, AMPK γ1(24-327), γ-subunit of the …; test: crystal structure; remark: listed apart in the source

Molecule: glycogen
- effect on CBM-KD interaction signal ([1]; phosphorylated and non-phosphorylated CBM, glycogen 0.5 mg/ml): almost abolished this interaction
- effect on AMPK catalytic activity [2]: failed to detect an effect
- effect on catalytic activity of recombinant AMPK [3]: mildly inhibit
- effect on activity of immunoprecipitated native rat liver AMPK [4]: more substantially inhibit
- effect on activity of purified rat liver AMPK ([4]; purified rat liver AMPK): did not detect an effect
- effect on AlphaScreen signal of holo-AMPK (CBM-KD) ([5]; non-phosphorylated AMPK): significant (P < 0.01) signal decrease
- effect on AlphaScreen signal of holo-AMPK (CBM-KD) ([5]; phosphorylated AMPK): smaller decrease

Molecule: OC[C@H]1O[C@@H]2O[C@H]3[C@H](O)[C@@H](O)[C@@H](O[C@H]4[C@H](O)[C@@H](O)[C@@H](O[C@H]5[C@H](O)[C@@H](O)[C@@H](O[C@H]6[C@H](O)[C@@H](O)[C@@H](O[C@H]7[C@H](O)[C@@H](O)[C@@H](O[C@H]8[C@H](O)[C@@H](O)[C@@H](O[C@H]1[C@H](O)[C@H]2O)O[C@@H]8CO)O[C@@H]7CO)O[C@@H]6CO)O[C@@H]5CO)O[C@@H]4CO)O[C@@H]3CO [cyclodextrin, β-cyclodextrin hydrate]
- effect on CBM-KD interaction signal ([1]; non-phosphorylated CBM, cyclodextrin 2 mM): greatly reduced the interaction; also recorded: strongly reduced the interaction
- effect on CBM-KD interaction signal ([1]; phosphorylated CBM, cyclodextrin 2 mM): mildly; also recorded: only weakly reduced the interaction
- effect on catalytic activity of recombinant AMPK [3]: mildly inhibit
- effect on activity of immunoprecipitated native rat liver AMPK [4]: more substantially inhibit
- effect on AlphaScreen signal of holo-AMPK (CBM-KD) ([5]; phosphorylated AMPK): smaller decrease

Molecule: Nc1ncnc2c1ncn2[C@@H]1O[C@H](COP(=O)(O)OP(=O)(O)OP(=O)(O)O)[C@@H](O)[C@H]1O [ATP]
- change of luminescence signal, α-γ tagged AMPK ([6]; 1 mM ATP): decreased the signal by a factor of two
- effect on AID-αRIM / core AMPK interaction signal [7]: decreased

Molecule: Cc1ccc(Oc2nc3cc(-c4ccc5c(ccn5C)c4)c(Cl)cc3[nH]2)cc1C(=O)O [compound 991]
- effect on kinase activity [8]: increase kinase activity

Molecule: Nc1ncnc2c1ncn2[C@@H]1O[C@H](COP(=O)(O)O)[C@@H](O)[C@H]1O [AMP]
- change of luminescence signal, α-γ tagged AMPK ([6]; 2 μM AMP): doubled the luminescence signal
- effect on AID-αRIM / core AMPK interaction signal [7]: increased

Molecule: N#Cc1c(O)c2c(-c3ccc(-c4ccccc4O)cc3)csc2[nH]c1=O [A769662]
- effect on kinase activity [8]: increase kinase activity

B1: phosphorylated AMPK β2(76-272), β-subunit of the crystallised phosphorylated holo-AMPK (domain or fragment)
chain: ARPTVIRWSEGGKEVFISGSFNNWSTKIPLIKSHNDFVAILDLPEGEHQYKFFVDGQWVHDPSEPVVTSQLGTINNLIHVKKSDFEVFDALKLDSMESSETSCRDLSSSPPGPYGQEMYAFRSEERFKSPPILPPHLLQVILNKDTNISCDPALLPEPNHVMLNHLYALSIKDSVMVLSATHRYKKKYVTTLLYKPI
modifications: phosphoserine at 108 (autophosphorylated)
- binding result [9]: binds

B2: non-phosphorylated AMPK β2(76-272), β-subunit of the crystallised non-phosphorylated holo-AMPK (domain or fragment)
chain: B1 chain
- binding result [10]: binds
